Test results: ChEMBL document CHEMBL1221297, “Design, synthesis, and in vitro antiprotozoal, antimycobacterial activities of N-{2-[(7-chloroquinolin-4-yl)amino]ethyl}ureas” (Bioorg Med Chem, 2010)
Values after ≈ are worked out from the molar mass of the structure shown.

Tests used:
[1] = system: Mycobacterium tuberculosis; test: Antimicrobial activity against Mycobacterium tuberculosis H37Rv ATTC 27294 by microplate alamar blue assay; assay type: functional, organism-based
Summary of the method: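 Inoculum from a log-phase culture adjusted to McFarland 1, then diluted 1:50 in Middlebrook 7H9 broth to 6 × 10⁶ CFU/mL and prepared just before inoculation. Compounds tested from […]. Ethambutol served as positive internal standard. MIC read by Alamar Blue. Done in triplicate.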

Leishmania mexicana = test: Antimicrobial activity against promastigotes form of Leishmania mexicana MHOM/MX/ISETGS after 72 hrs; assay type: functional, organism-based
Summary of the method: (§1)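 Parasites grown at 26 °C in Schneider's drosophila medium with 10% FBS and penicillin. 10,000 L. mexicana promastigotes or 20,000 T. cruzi epimastigotes per well, at 10, 5, 2.5 and 1.25 µg/mL. Untreated parasite cultures included. 72 h at 26 °C, then parasites counted directly in a Neubauer chamber. IC50 by probit analysis.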

Giardia intestinalis = test: Antimicrobial activity against Giardia intestinalis IMSS:0696:1 after 48 hrs; assay type: functional, organism-based; conditions: Giardia duodenalis, IMSS:0696:1, 48 h
Summary of the method: (§2)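 Trophozoites (4 × 10⁴) exposed 48 h at 37 °C to increasing compound concentrations; DMSO-medium negative control. Then washed and subcultured 48 h in fresh drug-free medium before counting. IC50 by probit analysis; triplicate, repeated at least twice. Giardia grown in modified TYI-S-33 with 10% calf serum and bovine bile. Trichomonas and Entamoeba grown in TYI-S-33 with 10% bovine serum.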

Trichomonas vaginalis = test: Antimicrobial activity against Trichomonas vaginalis GT3 after 48 hrs; assay type: functional, organism-based; conditions: GT3, 48 h; summary of the method: as §2
Entamoeba histolytica = test: Antimicrobial activity against Entamoeba histolytica HM-1:IMSS after 48 hrs; assay type: functional, organism-based; summary of the method: as §2
Trypanosoma cruzi = test: Antimicrobial activity against epimastigotes form of Trypanosoma cruzi MHOM/MX/1994/Ninoa after 72 hrs; assay type: functional, organism-based; summary of the method: as §1
[2] = Selectivity index, ratio of CC50 for african green monkey Vero cells to IC50 for Giardia intestinalis IMSS:0696:1; assay type: functional
Summary of the method: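 SI computed as CC50 in VERO cells divided by IC50 against the parasite.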

[3] = Cytotoxicity against african green monkey Vero cells after 72 hrs by MTT assay; assay type: cell-based; conditions: chlorocebus sabaeus
Summary of the method: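 VERO cells (1.5 × 10⁴) grown in DMEM with 10% FBS at 37 °C, 5% CO₂. Seeded and grown 24–48 h, then treated at >80% confluence with 6.25–100 µg/mL (DMSO ≤0.05%) for 72 h. MTT added for 4 h at 37 °C. Formazan dissolved in acidified isopropanol and read at OD 540 nm. CC50 from triplicates.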

SMILES	IC50 [1] [µg/mL]	IC50 (Leishmania mexicana) [µM]	IC50 (Giardia intestinalis) [µM]	IC50 (Trichomonas vaginalis) [µM]	IC50 (Entamoeba histolytica) [µM]	IC50 (Trypanosoma cruzi) [µM]	Ratio CC50/IC50 [2]	CC50 at 72 h [3] [µM]
COc1ccc(NC(=O)NCCNc2ccnc3cc(Cl)ccc23)cc1	8 (≈ 21.6 µM)	> 50	0.595	21.7	10.7	> 50		
O=C(NCCNc1ccnc2cc(Cl)ccc12)NC1CCCCC1	8 (≈ 23.1 µM)	> 50	1.65	66.7	6.93	> 50		
O=C(NCCNc1ccnc2cc(Cl)ccc12)Nc1ccccc1	8 (≈ 23.5 µM)	> 50	1.17	46	5.37	> 50		
O=C(NCCNc1ccnc2cc(Cl)ccc12)Nc1ccc(Cl)cc1	4 (≈ 10.7 µM)	50	0.267	9.59	6.87	50		
O=C(NCCNc1ccnc2cc(Cl)ccc12)Nc1ccc(F)cc1	8 (≈ 22.3 µM)	> 50	0.927	23.2	17.7	> 50		
CCOc1ccc(NC(=O)NCCNc2ccnc3cc(Cl)ccc23)cc1	8 (≈ 20.8 µM)	50	0.339	30.1	5.93	50		
CCCCOc1ccc(NC(=O)NCCNc2ccnc3cc(Cl)ccc23)cc1	2 (≈ 4.84 µM)	9.9	0.008	8.44	3.64	50	625	5
O=C(NCCNc1ccnc2cc(Cl)ccc12)Nc1ccc([N+](=O)[O-])cc1	8 (≈ 20.7 µM)	50	1.75	12	10.6	50		
NCCNc1ccnc2cc(Cl)ccc12	8 (≈ 36.1 µM)	> 50	1.25	23	14.6	> 50		
O=C(Cn1ccnc1[N+](=O)[O-])NCc1ccccc1 [BENZNIDAZOLE]						34.4		
CCN(CC)CCCC(C)Nc1ccnc2cc(Cl)ccc12 (stereo unspecified) [CHLOROQUINE]	> 8	> 50	0.401	30	9.58	> 50		
CC[C@@H](CO)NCCN[C@@H](CC)CO [ETHAMBUTOL]	4 (≈ 19.6 µM)							
N=C(N)c1ccc(OCCCCCOc2ccc(C(=N)N)cc2)cc1 [PENTAMIDINE]		13.3						
CC(C)CCOc1ccc(NC(=S)Nc2ccc(OCCC(C)C)cc2)cc1 [TIOCARLIDE]	4 (≈ 9.99 µM)							
